Assay outcomes from PubChem.
PAFAH1B3 inh = PAFAH1B3 (human) inhibition. inhibition, % at 3.39 µM. Q15102. recombinant PAFAH1B3, FP-rhodamine probe, fluorescence polarization. actives 0.28% (n = 340,000);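 active means inhibition above the screen-wide average of all tested compounds plus 3 SD, cut at about 25% in these data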;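 further: 0% = enzyme with DMSO only and 100% = wells lacking PAFAH1B3 protein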
Target sequence (Q15102 whole entry, looked up): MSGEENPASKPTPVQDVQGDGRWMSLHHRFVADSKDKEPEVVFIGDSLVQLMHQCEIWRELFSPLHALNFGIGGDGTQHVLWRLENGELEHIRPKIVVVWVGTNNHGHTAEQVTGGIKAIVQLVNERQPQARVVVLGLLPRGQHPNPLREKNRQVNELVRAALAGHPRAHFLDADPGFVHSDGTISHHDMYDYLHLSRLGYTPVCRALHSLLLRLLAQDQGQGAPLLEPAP
PAFAH2 FP inh = inhibitors of human PAFAH2; Q99487; recombinant PAFAH2, FP-rhodamine activity probe, fluorescence polarization; inhibition, % at 3.39 µM; actives 0.99% (n = 340,000); AID 492956;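 active means inhibition above the mean over all tested compounds plus 3 SD, cut at about 30% in these data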;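 further: inhibitors block probe labeling of enzyme so polarization drops; 0% = enzyme with DMSO and 100% = wells lacking PAFAH2 protein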
ASAP1 GAP inh = blocks human ASAP1-stimulated Arf1 GTP hydrolysis. AID 624377. inhibition, % at 16.5 µM. GDP FP detection. actives 0.19% (n = 360,000); in the data active means inhibition above about 25%;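 further: 0% = vehicle with enzyme and substrate and 100% = no enzyme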
Target sequence (Q9ULH1 325-724 limits assumed): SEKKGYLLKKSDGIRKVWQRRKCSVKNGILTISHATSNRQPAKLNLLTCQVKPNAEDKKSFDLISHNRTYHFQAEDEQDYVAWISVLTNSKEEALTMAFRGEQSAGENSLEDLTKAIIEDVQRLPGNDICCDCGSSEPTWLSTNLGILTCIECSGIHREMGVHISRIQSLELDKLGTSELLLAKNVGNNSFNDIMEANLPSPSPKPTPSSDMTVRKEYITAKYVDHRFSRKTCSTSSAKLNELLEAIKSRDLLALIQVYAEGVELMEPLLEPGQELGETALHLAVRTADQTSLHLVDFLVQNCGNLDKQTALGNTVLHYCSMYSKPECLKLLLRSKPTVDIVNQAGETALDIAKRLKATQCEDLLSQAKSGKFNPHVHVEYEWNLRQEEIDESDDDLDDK
PAFAH1B2 inh = PAFAH1B2 (human) inhibition; P68402; recombinant PAFAH1B2, FP-rhodamine activity probe, fluorescence polarization; inhibition, % at 3.39 µM; actives 1.2% (n = 340,000);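 active means inhibition above the mean of all tested compounds plus 3 SD, cut at about 24% in these data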;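 further: 0% = enzyme with DMSO and 100% = wells lacking PAFAH1B2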
pPAFAH inh = inhibitors of human plasma PAF acetylhydrolase (pPAFAH). recombinant pPAFAH, FP-rhodamine probe fluorescence polarization. inhibition, % at 3.39 µM. actives 1.5% (n = 330,000). AID 463082;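 active means inhibition above the mean inhibition across the screen plus 3 SD, cut at about 25% in these data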;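 further: inhibitors block binding of the rhodamine activity-based probe so polarization drops; 0% = enzyme with DMSO and 100% = wells lacking pPAFAH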
ARFGAP1 inhibitor = inhibitors of rat ARFGAP1 | Q62848 | Arfgap1-stimulated ARF1 GTP hydrolysis, GDP FP detection | inhibition, % at 16.5 µM | actives 0.26% (n = 360,000) | AID 651572;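 active means inhibition above a per-plate limit, mean inhibition of low control wells plus 3 SD, cut at about 25% in these data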;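 further: 0% = DMSO wells with enzyme and 100% = wells lacking Arfgap1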
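Material – truncated rat Arfgap1 GAP domain · Buffer or medium – HEPES-based buffer, pH 7.5 · Reagent – human ARF1(Δ1-17)-GTP substrate · Dosing – 16.5 µM single point, 1.26% DMSO · Schedule – GTP hydrolysis reaction 2 h at 25 °C · Technique – GDP detection by fluorescence polarization · Benchmarks – No-Arfgap1 wells (100%) versus DMSO full-reaction wells (0%) · Repeats – single replicate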
PAFAH1B3 confirm = confirmation of human PAFAH1B3 inhibitors; inhibition, % at 3.39 µM; shares compounds with PAFAH1B3 inh; actives 30% (n = 390); recombinant PAFAH1B3, FP-Rh activity-based probe, fluorescence polarization; AID 493032;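 active means average inhibition over triplicate runs above the hit cutoff set in the earlier primary screen, cut at about 25% in these data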;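 further: 0% = enzyme with DMSO and 100% = wells lacking PAFAH1B3 protein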
Numbers without * were called inactive; / = no result given. Sampled rows, rich in hits. Any-hit rate of the full collection: about 2.7%.

SMILES | PAFAH1B3 inh | PAFAH2 FP inh | ASAP1 GAP inh | PAFAH1B2 inh | pPAFAH inh | ARFGAP1 inhibitor | PAFAH1B3 confirm
Cc1cccc(C2Nc3cccc4cccc(c34)N2)c1 | 31* | 6 | 0 | 9 | 4 | -3 | 9
CC(=O)c1ccc(S(=O)(=O)N2CCC(c3nc4ccccc4[nH]3)CC2)cc1 | 1 | -9 | 2 | 1 | 0 | 1 | /
Cc1cc(C(=O)N/N=C/c2cc(N=Nc3ccccc3)ccc2O)n[nH]1 | 29* | -17 | / | 6 | 14 | / | 18
COc1cc(/C=N/NC(=O)c2cccc(NC(=O)c3ccccc3C)c2)ccc1O | 14 | -3 | -2 | 9 | 8 | 6 | /
CC(Nc1cccc2ccccc12)C(=O)N/N=C/c1ccccn1 (stereo not drawn) | 36* | 23 | 18 | 11 | 3 | -3 | 11
CN(C)CCCCCCCCCCC(=O)/C=N/O | 27* | 8 | 4 | 12 | 6 | 6 | 22
CCOC(=O)c1c2c(n(C)c1C)C(=O)C(=O)c1ccc(Br)cc1-2 | 36* | 22 | 17 | 8 | -3 | -4 | 21
COc1ccccc1C(=O)NCC(=O)NNC(=O)c1cccs1 | 12 | -5 | -6 | 3 | -1 | -3 | /
COc1ccc(/C=C/C(=O)OCC(=O)Nc2cc(S(=O)(=O)N(C)C)ccc2Cl)cc1 | 2 | -2 | 4 | 4 | 2 | -5 | /
O=C(CCl)Nc1c(C(=O)Nc2ccc3c(c2)OCCO3)oc2ccccc12 | 26* | 6 | 4 | 1 | 14 | -1 | 30*
Fc1ccc2nc(Nc3nc4cc5c(cc4s3)OCO5)sc2c1 | 43* | -32 | 12 | 23 | 24 | 5 | 44*
O=c1cc[nH]c2c1ccc1c(=O)cc[nH]c12 | 31* | 1 | -2 | 9 | 12 | 10 | 80*
O=C(NN=Cc1cc([N+](=O)[O-])ccc1O)c1cccc2ccccc12 | 11 | 25 | 2 | 6 | / | -3 | /
ON=C1c2ccccc2-c2ccccc21 | 35* | 2 | 13 | 2 | 1 | 0 | 28*
COC(=O)C1=C(C)N(C)C(=NCc2ccc3c(c2)OCO3)NC1c1cccc(C(F)(F)F)c1 (stereo not drawn) | / | / | -15 | / | / | 6 | /
O=[N+]([O-])c1cc(C(F)(F)F)ccc1NCCCCNS(=O)(=O)c1ccc2ccccc2c1 | 7 | -13 | 9 | 15 | -6 | -9 | /
Cc1ccc(C(=O)N/C(=C/c2ccc(-c3cc(C(F)(F)F)ccc3Cl)o2)C(=O)NCc2cccnc2)cc1 | -4 | -8 | -10 | -4 | 8 | -1 | /
CC(=O)c1ccc(-c2ccccc2C2=CC(=O)CC(C)(C)C2=O)cc1 | / | / | -7 | / | / | 11 | /
CC(C)(C)c1ccc(NC(=O)COC(=O)c2ccc([N+](=O)[O-])s2)cc1 | 38* | 20 | 6 | 23 | 15 | -3 | 24
CCCc1nn2c(=O)cc(O)nc2s1 | 0 | 5 | 9 | -2 | -5 | -2 | /
Cc1ccc(-c2[nH]c3cc(C(N)=O)ccc3c(=O)c2O)cc1 | 29* | -20 | -5 | 11 | 24 | -3 | 23
COC(=O)C1=C(C)N(C)C(=NCc2ccc(OC)cc2)NC1c1cccc(F)c1 (stereo not drawn) | / | / | -3 | / | / | 3 | /
CC(=O)c1cccc(NC(=O)CSc2ccc(-c3ccco3)nn2)c1 | -2 | 3 | 11 | 8 | 2 | -5 | /
O=C(O)c1ccc(NC2=C(Cl)C(=O)c3ccccc3C2=O)cc1 | 33* | 12 | -9 | 12 | -2 | 12 | 23
COC(=O)C1=C(C)N(C)C(=NCC2CC2)NC1c1cccc(C(F)(F)F)c1 (stereo not drawn) | / | / | -4 | / | / | -5 | /
SMILES | PAFAH1B3 inh | PAFAH2 FP inh | ASAP1 GAP inh | PAFAH1B2 inh | pPAFAH inh | ARFGAP1 inhibitor | PAFAH1B3 confirm
Cc1cccc(Cn2nnc3c2C(=O)c2ccccc2C3=O)c1 | 30* | 7 | -2 | 10 | 1 | 6 | 9
COCCCNC(=O)C[C@H]1C[C@@]2(C(=O)OC)C(=C[C@H](COCc3ccccc3)O[C@@H]2C)N(Cc2ccc3c(c2)OCO3)C1=O | / | / | -8 | / | / | 3 | /
CSc1ccc(CN2C(=O)C(C)ON=C2c2ccccc2F)cc1 (stereo not drawn) | / | / | 6 | / | / | 19 | /
COc1cc(C(=O)N/N=C/c2ccc3c(c2)c2ccccc2n3C)ccc1O | 41* | -19 | 5 | 14 | / | 5 | 16
CCN(c1ccccc1)c1cc2ccccc2c(=O)[nH]1 | 26* | 7 | 18 | 13 | 3 | 18 | 8
COc1cccc(Nc2nc(-c3sc(NC(=O)CC(C)C)nc3C)cs2)c1 | 0 | -3 | 2 | 3 | 18 | 15 | /
CN(C)CCCN1c2ccccc2Sc2ccc(Cl)cc21 | 4 | -1 | 2 | 2 | 2 | 2 | /
O=Nc1c(O)[nH]c2ccc(Cl)cc12 | 26* | 5 | 5 | 16 | 6 | 0 | 34*
c1cc2c3c(cccc3c1)NC(c1ccc3c(c1)OCO3)N2 | 28* | 14 | 2 | 13 | 0 | 4 | 10
CCOC(=O)C1=C(C(=O)OCC)C2N(Cc3ccc(C#N)cc3)c3ccccc3[C@@]23C[C@@H](C(=O)OC)N(S(=O)(=O)c2cccs2)C3=N1 (stereo partly drawn) | / | / | -9 | / | / | -2 | /
COCCNC(=O)/C(C#N)=C/c1ccc(OC(=O)c2cccs2)c(OC)c1 | 26* | 3 | -7 | 1 | / | 5 | 12
CN(C)c1ccc(/C=C(\C#N)c2ccccc2)cc1 | 13 | 8 | / | 7 | / | / | /
O=C(OCCc1cc2ccccc2c(=O)o1)c1ccc2c(c1)OCO2 | 0 | 8 | -13 | 0 | 5 | 4 | /
CNC1=C(N(C(C)=O)c2ccc(Br)cc2)C(=O)c2ccccc2C1=O | 38* | -2 | 9 | -2 | -3 | -6 | 17
CC(C)NCC(O)(c1ccc(Cl)cc1)c1ccc(Cl)cc1 | 29* | -5 | -4 | 6 | 1 | 3 | 7
O=C(O)c1ccccc1Nc1ccc([N+](=O)[O-])cc1C(=O)O | 43* | 1 | 2 | 1 | 1 | -4 | 11
OCC#Cc1ncc(C(F)(F)F)cc1Cl | 28* | -3 | 3 | 1 | 4 | 2 | 25
COC(=O)C1=C(C)N(Cc2cccc(C(F)(F)F)c2)C(=NCc2ccc(OC)cc2)NC1c1cccc(F)c1 (stereo not drawn) | / | / | 0 | / | / | 7 | /
CN(C(=O)COC(=O)c1cc(-c2ccc(Cl)s2)nc2ccccc12)C1CCS(=O)(=O)C1 (stereo not drawn) | -4 | -2 | -1 | -8 | 3 | -6 | /
O=C(CC[C@H]1O[C@@H](n2ccc(=O)[nH]c2=O)[C@H](O)[C@@H]1O)NCC1CCCO1 (stereo partly drawn) | / | / | 3 | / | / | 1 | /
